The target of test [1] is T1, ATP-citrate synthase (Homo sapiens, UniProt P53396).
T1 sequence (P53396 whole entry): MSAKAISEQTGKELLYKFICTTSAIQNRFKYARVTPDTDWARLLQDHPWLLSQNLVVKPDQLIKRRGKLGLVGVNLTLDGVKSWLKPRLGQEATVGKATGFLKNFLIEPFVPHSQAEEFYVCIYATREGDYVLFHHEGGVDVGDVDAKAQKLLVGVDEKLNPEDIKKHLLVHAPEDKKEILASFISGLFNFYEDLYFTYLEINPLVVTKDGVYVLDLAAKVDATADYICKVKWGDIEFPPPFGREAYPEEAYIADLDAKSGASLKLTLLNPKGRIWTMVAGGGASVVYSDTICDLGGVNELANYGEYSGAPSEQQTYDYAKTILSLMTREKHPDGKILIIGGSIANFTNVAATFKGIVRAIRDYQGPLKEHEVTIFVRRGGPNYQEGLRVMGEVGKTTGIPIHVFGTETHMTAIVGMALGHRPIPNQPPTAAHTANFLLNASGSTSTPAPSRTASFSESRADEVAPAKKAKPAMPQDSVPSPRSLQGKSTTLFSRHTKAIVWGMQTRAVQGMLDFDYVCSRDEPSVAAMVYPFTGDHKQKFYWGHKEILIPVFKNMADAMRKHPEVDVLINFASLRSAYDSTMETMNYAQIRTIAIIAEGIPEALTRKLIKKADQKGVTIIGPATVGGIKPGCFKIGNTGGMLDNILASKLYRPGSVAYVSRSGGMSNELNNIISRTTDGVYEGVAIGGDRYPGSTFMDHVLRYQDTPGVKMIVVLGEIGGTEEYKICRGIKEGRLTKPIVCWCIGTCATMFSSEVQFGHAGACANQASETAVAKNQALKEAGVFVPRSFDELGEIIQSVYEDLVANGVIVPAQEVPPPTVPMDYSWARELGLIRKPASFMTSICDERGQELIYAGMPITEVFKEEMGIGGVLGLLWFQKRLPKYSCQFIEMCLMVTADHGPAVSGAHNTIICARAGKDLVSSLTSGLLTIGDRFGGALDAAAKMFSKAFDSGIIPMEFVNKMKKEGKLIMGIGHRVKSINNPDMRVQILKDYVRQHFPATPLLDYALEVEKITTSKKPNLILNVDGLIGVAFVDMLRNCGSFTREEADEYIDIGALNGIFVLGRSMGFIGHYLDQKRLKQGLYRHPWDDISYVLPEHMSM
As to the kind of experiment: Inhibitory activity against human recombinant ATP-Citrate Lyase (ACL) enzyme. The procedure, abridged: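 Human recombinant ATP-citrate lyase was used. Lactone intermediates were hydrolysed with aqueous NaOH to the hydroxy acid before being added to the enzyme buffer mix. Potency was reported as the reversible Ki.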

The subject of test [2] is HepG2. As to the kind of experiment: Inhibition of ATP levels in HepG2 cells was measured at 10 uM concentration. Type of test: functional, Homo sapiens. Further details: scale not given: the % may be the effect or the level left. In short, it runs like this:
(§1)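 Compounds were applied to HepG2 cells as their γ-lactone prodrugs. De novo cholesterol synthesis, fatty acid synthesis and cellular ATP levels were each expressed as % of control. Significance was marked at p < 0.001.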

For test [3], the system named is HepG2. The test is described as follows: Inhibition of ATP levels in HepG2 cells was measured at 3 uM concentration. It is filed as functional, Homo sapiens. Also noted: scale not given: the % may be the effect or the level left. The procedure, abridged:
as §1

The subject of test [4] is HepG2. The test is described as follows: Inhibition of cholesterol synthesis in HepG2 cells was measured at 10 uM concentration. Also noted: scale not given: the % may be the effect or the level left. It is filed as functional, Homo sapiens. The procedure, abridged: as §1
Test [5] has as its system HepG2. As to the kind of experiment: Inhibition of cholesterol synthesis in HepG2 cells was measured at 3 uM concentration. Type of test: functional, Homo sapiens. Also noted: scale not given: the % may be the effect or the level left. The procedure, abridged:
as §1

Test [6] relates to HepG2. The test is described as follows: Inhibition of fatty acid synthesis in HepG2 cells was measured at 3 uM concentration. Type of test: functional, Homo sapiens. Also noted: scale not given: the % may be the effect or the level left. In short, it runs like this: as §1
Test [7] deals with Rattus norvegicus. The test is described as follows: % Reduction of plasma triglyceride in the rat was measured at dose 37.5 mg/kg/d. It is filed as functional. The procedure, abridged:
(§2)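 Male Sprague-Dawley rats were kept on a reverse 12 h light/12 h dark cycle with free access to RM1 powdered diet and water. Compound was given orally by gavage as two doses 24 h apart. Blood was drawn mid dark cycle, 4 h after the second dose, into EDTA. Plasma was separated at 1500g for 15 min. Triglyceride was measured enzymatically (GPO-PAP) and reported as % reduction from control.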

For test [8], the system named is Rattus norvegicus. As to the kind of experiment: % Reduction of plasma triglyceride in the rat was measured at dose 75 mg/kg/d. It is filed as functional. The procedure, abridged: as §2
For test [9], the system named is HepG2. The test is described as follows: Inhibition of fatty acid synthesis in HepG2 cells was measured at 10 uM concentration. It is filed as functional, Homo sapiens. Also noted: scale not given: the % may be the effect or the level left. The procedure, abridged: as §1
In test [10] the target is T2, ATP-citrate synthase (Rattus norvegicus, UniProt P16638).
T2 sequence (P16638 whole entry): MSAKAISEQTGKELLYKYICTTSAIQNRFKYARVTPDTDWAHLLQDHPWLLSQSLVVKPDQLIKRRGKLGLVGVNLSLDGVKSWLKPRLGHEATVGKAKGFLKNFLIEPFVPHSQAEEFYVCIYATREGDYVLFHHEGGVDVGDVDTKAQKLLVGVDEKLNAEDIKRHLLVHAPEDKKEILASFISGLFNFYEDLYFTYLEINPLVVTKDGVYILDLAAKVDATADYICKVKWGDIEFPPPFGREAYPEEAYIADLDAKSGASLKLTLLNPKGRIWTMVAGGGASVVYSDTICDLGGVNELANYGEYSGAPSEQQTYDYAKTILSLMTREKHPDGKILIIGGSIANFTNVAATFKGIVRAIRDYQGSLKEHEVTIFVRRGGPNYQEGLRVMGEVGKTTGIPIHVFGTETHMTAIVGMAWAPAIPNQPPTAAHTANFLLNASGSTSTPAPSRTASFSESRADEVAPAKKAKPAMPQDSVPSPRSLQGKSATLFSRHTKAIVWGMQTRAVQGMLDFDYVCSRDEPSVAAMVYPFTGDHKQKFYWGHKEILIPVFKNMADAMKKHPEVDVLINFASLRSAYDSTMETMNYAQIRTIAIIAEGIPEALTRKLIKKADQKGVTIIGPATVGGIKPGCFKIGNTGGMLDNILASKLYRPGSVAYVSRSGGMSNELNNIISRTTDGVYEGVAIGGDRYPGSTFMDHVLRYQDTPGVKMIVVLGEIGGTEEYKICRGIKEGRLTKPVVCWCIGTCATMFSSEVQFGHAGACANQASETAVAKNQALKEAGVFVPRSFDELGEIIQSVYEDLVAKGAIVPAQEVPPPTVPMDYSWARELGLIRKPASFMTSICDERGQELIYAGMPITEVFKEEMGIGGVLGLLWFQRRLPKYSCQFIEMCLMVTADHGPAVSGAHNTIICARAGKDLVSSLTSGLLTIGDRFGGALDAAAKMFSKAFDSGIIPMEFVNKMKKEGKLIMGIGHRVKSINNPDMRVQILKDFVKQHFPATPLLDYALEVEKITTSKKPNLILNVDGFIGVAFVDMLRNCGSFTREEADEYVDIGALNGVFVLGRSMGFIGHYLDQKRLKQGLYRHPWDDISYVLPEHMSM
The test is described as follows: Inhibitory activity was tested against rat ATP-Citrate Lyase (ACL) enzyme.

Test [11] has as its target T3, ATP-citrate synthase (Homo sapiens) (UniProt P53396).
T3 sequence (whole entry): T1 sequence (P53396 whole entry)
The test is described as follows: Inhibitory activity was tested against human recombinant ATP-Citrate Lyase (ACL) enzyme at 100 uM.

What is called Ki is a measure of affinity in units of concentration, obtained from inhibition or displacement. What is called inhibition is how much of the control response was suppressed.

The structures appear in SMILES notation.

Consider `O=C(O)C[C@@](O)(C[C@H](O)CCCCCn1ccc2ccc(Cl)cc21)C(=O)O`, for which the Ki in [1] is 41000 nM.

Consider `O=C(O)C[C@@](O)(C[C@H](O)CCCCn1ccc2cc(Cl)ccc21)C(=O)O`, for which the Ki in test [1] came out at 160000 nM.

On to `O=C(O)C[C@](O)(C(=O)O)[C@@H](O)CCCCCCCc1ccc(Cl)cc1Cl`, for which, in test [1], the Ki is 5700 nM.

As for `O=C(O)C[C@](O)(C(=O)O)[C@@H](O)CCCCCCCCc1ccc(Cl)cc1Cl`, in test [1], the Ki came out at 18000 nM.

Consider `O=C(O)C[C@@](O)(C[C@H](O)CCCCCn1ccc2cc(Cl)cc(Cl)c21)C(=O)O`, for which the inhibition constant (Ki) in test [1] amounted to 1800 nM.

In the case of `O=C(O)C[C@@]1(O)C[C@@H](CCCCCCc2ccc(Cl)cc2Cl)OC1=O`, the Control in test [2] is 97%; in test [3], 97%; in test [4] it was 53%; in test [5] it was 98%; in test [6] it was 114%; in test [9] it was 74%. The Reduction in test [7] turned out to be 31%; in test [8] it was 56%.

`O=C(O)C[C@@](O)(C[C@H](O)CCCCCCc1ccc(Cl)cc1Cl)C(=O)O` (stereo in doubt; (+)-45): the results for the inhibition constant (Ki) in test [10] and in test [1] were 700 nM and 880 nM, respectively.

Regarding `O=C(O)C[C@@](O)(C[C@H](O)CCCCCn1cc(-c2ccccc2)c2cc(Cl)ccc21)C(=O)O`, in [1], the Ki was 11000 nM.

Turning to `O=C(O)C[C@@](O)(C[C@H](O)CCCCCn1ccc2cc(Cl)ccc21)C(=O)O`, the inhibition constant (Ki) in test [1] was 3500 nM.

Turning to `Cc1ccc(-c2cc(Cl)ccc2CCCCCC[C@@H](O)C[C@](O)(CC(=O)O)C(=O)O)cc1`, the inhibition constant Ki in [1] was 2700 nM.

For `Cc1ccc(C)n1-c1cc(Cl)ccc1CCCCCC[C@@H](O)C[C@](O)(CC(=O)O)C(=O)O`, in [11], the inhibition is 67%.

`O=C(O)C[C@@](O)(C[C@H](O)CCCCCCc1ccc(Cl)cc1OCc1ccccc1)C(=O)O`: the Ki in test [1] came to 1100 nM.

Turning to `O=C(O)[C@@H](O)[C@@](O)(C[C@H](O)CCCCCCc1ccc(Cl)cc1Cl)C(=O)O`, the Ki in [1] was found to be 620 nM.

Regarding `Cc1cn(-c2cc(Cl)ccc2CCCCCC[C@@H](O)C[C@](O)(CC(=O)O)C(=O)O)cc1C` (stereo in doubt; (-)-58), in [1], the Ki turned out to be 340 nM.

For `O=C(O)C[C@@](O)(C[C@H](O)CCCCCn1c2c(c3cc(Cl)ccc31)CCCC2)C(=O)O`, the inhibitory constant (Ki) in test [1] stood at 2900 nM.

Turning to `O=C(O)C[C@@]1(O)C[C@@H](CCCCCn2c3ccccc3c3cc(Cl)ccc32)OC1=O`, the Reduction was 16% in test [7] and 33% in test [8].

Take `O=C(O)C[C@@](O)(C[C@@H](O)CCCCCCc1ccc(Cl)cc1Cl)C(=O)O`: the Ki in test [1] came to 2000 nM.

For `O=C(O)C[C@@](O)(C[C@H](O)CCCCCn1cc([N+](=O)[O-])c2cc(Cl)ccc21)C(=O)O`, the Ki in test [1] worked out at 64000 nM.

Turning to `O=C(O)[C@H](O)[C@@](O)(C[C@H](O)CCCCCCc1ccc(Cl)cc1Cl)C(=O)O`, the inhibition constant (Ki) in [1] was 550 nM.

Take `O=C(O)C[C@@]1(O)C[C@@H](CCCCCCc2ccc(Cl)cc2COc2ccccc2)OC1=O`: the results for the Reduction in [7] and in [8] were 22% and 34%, respectively.

On to `O=C(O)C[C@@](O)(C[C@H](O)CCCCCn1c(-c2ccccc2)cc2cc(Cl)ccc21)C(=O)O`, for which the Ki in test [1] was found to be 370 nM.
